# TAAR1 antag – human TAAR1 antagonism | Q96RJ0 | CHO RD-HGA16 TAAR1, Fluo-8 calcium fluorescence, antagonist | inhibition, % at 3 µM | actives 1.5% (n = 360,000);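 active means inhibition above a per-plate cutoff, the mean inhibition of test compounds on that plate plus 3 SD, cut at about 49% in these data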
# Target sequence (Q96RJ0 whole entry, looked up): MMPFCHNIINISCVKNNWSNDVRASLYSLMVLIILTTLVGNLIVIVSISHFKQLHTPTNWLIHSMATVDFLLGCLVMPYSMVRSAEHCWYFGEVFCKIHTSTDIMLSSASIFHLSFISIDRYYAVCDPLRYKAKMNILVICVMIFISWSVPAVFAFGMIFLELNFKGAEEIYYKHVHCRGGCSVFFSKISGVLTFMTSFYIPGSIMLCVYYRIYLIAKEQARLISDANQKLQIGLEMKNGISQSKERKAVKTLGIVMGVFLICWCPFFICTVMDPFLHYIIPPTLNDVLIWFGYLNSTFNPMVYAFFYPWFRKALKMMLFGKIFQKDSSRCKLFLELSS
#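 Material: RD-HGA16 CHO cells with stable hTAAR1 and Gα16; Dosing: single nominal final test compound concentration of 3 µM; Schedule: seeding 17-24 h prior, 75-min 37 °C, 30-min RT dye loading; Detection: kinetic Fluo-8 calcium fluorescence measurement; Measure: % inhibition from peak post-agonist over basal fluorescence ratio; Benchmarks: vehicle and agonist controls.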
# OX1R antag-1 – OX1R (human) antagonism | O43613 | OX1R-expressing cells, FRET antagonist read-out | inhibition, % at 6.6 µM | actives 1.8% (n = 330,000); in the data active means inhibition mostly above about 38%, no sharp cut-off; inactive means mostly below about 40%
# Target sequence (O43613 whole entry, looked up): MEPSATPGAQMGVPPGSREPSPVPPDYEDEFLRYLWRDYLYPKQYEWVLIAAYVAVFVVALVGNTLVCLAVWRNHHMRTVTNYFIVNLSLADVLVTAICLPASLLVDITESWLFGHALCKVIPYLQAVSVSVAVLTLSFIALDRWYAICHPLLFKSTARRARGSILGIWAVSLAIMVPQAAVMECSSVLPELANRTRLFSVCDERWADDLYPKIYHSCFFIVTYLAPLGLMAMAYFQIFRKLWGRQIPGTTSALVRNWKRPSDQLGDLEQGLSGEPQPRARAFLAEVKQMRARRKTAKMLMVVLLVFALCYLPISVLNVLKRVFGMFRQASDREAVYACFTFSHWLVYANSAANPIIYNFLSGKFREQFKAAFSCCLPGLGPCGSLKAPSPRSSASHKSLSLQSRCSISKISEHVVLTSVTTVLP
# TAAR1 agonist – agonists of human TAAR1; CHO RD-HGA16 TAAR1, Fluo-8 calcium fluorescence; vehicle wells 0%, saturating PEA agonist 100%; activation, % at 3 µM; actives 0.99% (n = 360,000); AID 624467;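 active means activation above the mean activation of all test compounds in the run plus 3 SD, cut at about 38% in these data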
#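 Benchmarks: low control DMSO, high control PEA (EC100); System: CHO RD-HGA16 cells carrying human TAAR1 plus Gα16; Detection: Fluo-8 fluorescence, 5 s baseline then 140 s kinetic read; Schedule: 17-24 h plating, Fluo-8 75 min 37 °C, 30 min RT; Read-out basis: % activation from peak over basal fluorescence ratio, DMSO-to-PEA scaled.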
# CHO parental Ca – counter-screen: ATP calcium response change in parental CHO cells. parental CHO-K1, ATP-induced calcium, Fluo-8 fluorescence. inhibition, % at 5.6 µM. actives 0.63% (n = 330,000). AID 463079;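 active means inhibition above that plate's mean sample inhibition plus 3 SD, cut at about 26% in these data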
#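 Measured by: calcium-sensitive Fluo-8 fluorescence / Test system: CHO parental line / Controls: ATP-challenged DMSO wells low, unchallenged DMSO wells high / Measure: % inhibition / Compound: single nominal dose of 5.6 µM per compound / Replicates: single well per compound, no replicates / Reagent: ATP as calcium-mobilizing challenge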
# OX1R antag-2 – antagonists of human orexin 1 receptor; CHO/OX1R cells, Fluo-8 calcium fluorescence, orexin A; inhibition, % at 5 µM; actives 0.43% (n = 330,000); AID 434989;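 active means inhibition above its plate's threshold, mean inhibition of all tested compounds on the plate plus 3 SD, cut at about 37% in these data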
# NTR1 agonist – NTR1 (human) agonism; P30989; NTR1-U2OS beta-arrestin-GFP spot imaging, agonist mode; activation, % at 20 µM; actives 0.17% (n = 330,000); AID 493036;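 active means activation at or above 40% of the spot to cytoplasm intensity ratio, with at least 20 cells analyzed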
# TAAR1 ag conf – confirmation of human TAAR1 agonists; CHO RD-HGA16 TAAR1, Fluo-8 calcium fluorescence; scaled: DMSO 0%, maximal phenethylamine 100%; activation, % at 3 µM; actives 82% (n = 2,400); AID 651783; shares compounds with TAAR1 agonist;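 active means activation above a cutoff set at the run's mean compound activation plus 3 SD, cut at about 39% in these data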
# Ga16 ag counter – counter-screen for TAAR1 agonists: nonselective agonists in parental cells; actives 50% (n = 2,400); AID 651787; CHO-Ga16 parental, Fluo-8 calcium fluorescence; normalized to maximal ATP response, DMSO zero; shares compounds with TAAR1 agonist; activation, % at 3 µM;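 active means activation above the run cutoff, the mean activation over all tested wells plus 3 SD, cut at about 12% in these data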
# TAAR1 desens – human TAAR1 agonist that also desensitizes the receptor; shares compounds with TAAR1 agonist; CHO RD-HGA16 hTAAR1, Fluo-8 calcium, beta-PEA response inhibition; inhibition, % at 3 µM; actives 46% (n = 2,400); AID 651951;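 active means inhibition above the run cutoff, the mean inhibition of all test compounds plus 3 SD, cut at about 49% in these data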;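 further: beta-PEA stimulus applied at its EC80; loss of beta-PEA calcium signal after compound pretreatment read as receptor desensitization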
# Ga16 antag count – counter-screen for TAAR1 agonists: nonselective Ga16 antagonists; shares compounds with TAAR1 agonist; CHO-Ga16 ATP-induced calcium, Fluo-8 fluorescence; inhibition, % at 3 µM; actives 39% (n = 2,400);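 active means inhibition above the plate's mean compound inhibition plus 3 SD, computed per plate, cut at about 22% in these data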
# A number is an active result; i = inactive; nt = not tested or not shown. A selection: hits, their analogues and other compounds. The true share with any hit is near 4%.
SMILES,TAAR1 antag,OX1R antag-1,TAAR1 agonist,CHO parental Ca,OX1R antag-2,NTR1 agonist,TAAR1 ag conf,Ga16 ag counter,TAAR1 desens,Ga16 antag count
Nc1c(NCCC2=CCCCC2)c(=O)[nH]c(=O)n1Cc1ccccc1,i,i,55,i,i,i,68,i,i,i
CS(=O)(=O)c1ccccc1C(=O)Nc1ccc(-c2nc3ccccc3[nH]2)cc1,i,i,i,i,i,i,nt,nt,nt,nt
CCOc1ccc(CCNC(=O)COC(=O)c2ccc(Br)o2)cc1OCC,i,i,i,i,i,i,nt,nt,nt,nt
O=S(=O)(NCCc1ccccc1)c1ccc(F)cc1,64,i,73,i,i,i,86,i,80,i
CCOCCCn1c(=S)[nH]c2cc(C(=O)NCCc3ccccc3)ccc2c1=O,i,i,44,i,i,i,50,i,i,i
Nc1nonc1-n1nnc(C(=O)N/N=C/c2ccoc2)c1-c1ccccc1,i,i,85,i,i,i,53,46,i,i
c1ccc2c(CCc3ccncc3)cccc2c1,i,nt,i,nt,nt,nt,nt,nt,nt,nt
CCC(C)(C)C(=O)Nc1ncc(S(=O)(=O)c2ccc([N+](=O)[O-])cc2)s1,i,i,104,i,i,i,76,52,52,41
CCOCc1nnc(NC(=O)C2c3ccccc3Oc3ccccc32)s1,i,i,77,i,i,i,91,54,49,37
Cc1cc(NC(=O)c2cccc([N+](=O)[O-])c2)no1,i,i,i,i,i,i,nt,nt,nt,nt
COc1ccc(C2CC(=O)C(c3ccc(C(N)=O)cc3)=CN2Cc2ccccc2)cc1 (stereo unspecified),i,nt,i,nt,nt,nt,nt,nt,nt,nt
COc1cc(C(C(=O)NCc2ccccc2)N(Cc2ccco2)C(=O)c2cnccn2)cc(OC)c1OC (stereo unspecified),i,i,i,i,i,i,nt,nt,nt,nt
Cn1cnnc1SCC(=O)Nc1ccc2nc(SCc3ccccc3)sc2c1,i,i,44,i,i,i,48,21,i,25
O=S1(=O)N[C@H](Cc2ccccc2)COc2cccc(N3CCCCC3)c21,i,nt,i,nt,nt,nt,nt,nt,nt,nt
O=C(NC(=S)NNC(=O)[C@H]1C[C@@H]1c1ccccc1)c1cccc(F)c1,i,i,77,i,i,i,74,83,i,30
CC(=NNC(=S)Nc1ccccc1)c1ccccn1,i,nt,i,nt,nt,nt,nt,nt,nt,nt
CC1=CC(C)(C)N2C(=O)C3(SCC(=O)N3c3ccc(F)cc3)c3cc(C)cc1c32 (stereo unspecified),i,i,54.3,i,i,i,38.5,25.1,i,27.6
COc1ccc(S(=O)(=O)N(C)CC(=O)NCc2ccc3c(c2)OCO3)cc1,i,i,i,i,i,i,nt,nt,nt,nt
O=C(Nc1ccc(C(F)(F)F)cc1)C1CCCCN1S(=O)(=O)c1ccccc1 (stereo unspecified),i,i,i,i,i,i,nt,nt,nt,nt
Cc1ccc(S(=O)(=O)Nc2ccc(N(C)S(=O)(=O)c3ccc(C)cc3)cc2)cc1,i,i,52,i,i,i,45,19,i,i
C[C@H]1CN([C@@H](C)CO)C(=O)CCCn2cc(nn2)CO[C@@H]1CN(C)S(=O)(=O)c1ccc(F)cc1,i,nt,i,nt,nt,nt,nt,nt,nt,nt
CCCOC(=O)Cn1c(=O)c2cc3c(=O)n(CC(=O)OCCC)c(=O)c3cc2c1=O,i,nt,53,nt,nt,nt,i,i,i,i
CN1CCN(C(c2ccc(C(F)(F)F)cc2)c2ccc3cccnc3c2O)CC1 (stereo unspecified),i,i,102,i,i,i,129,94,63,i
CCOC(=O)c1ccc(NS(=O)(=O)c2cc(-c3nnnn3CC)ccc2OC)cc1,i,i,i,i,i,i,nt,nt,nt,nt
COc1cc(OC)cc(C(=O)NNC(=O)CCC2CCCC2)c1,i,i,i,i,i,i,nt,nt,nt,nt
SMILES,TAAR1 antag,OX1R antag-1,TAAR1 agonist,CHO parental Ca,OX1R antag-2,NTR1 agonist,TAAR1 ag conf,Ga16 ag counter,TAAR1 desens,Ga16 antag count
CCOC(=O)C(NC(C)=O)(N1CCc2ccccc2C1)C(F)(F)F (stereo unspecified),93,i,103,i,i,i,108,i,98,i
Nc1ncn(C(=S)Nc2ccccc2)n1,i,nt,i,nt,nt,nt,nt,nt,nt,nt
Cc1[nH]c2ccccc2c1CN1CCc2ccccc2C1,nt,i,nt,i,i,i,nt,i,nt,i
Cc1c(CNCCc2ccccc2Cl)c(C(=O)O)c(C)n1-c1ccccc1,65,i,90,i,i,i,92,25,74,i
CN(C(=O)c1ccc(NC(=O)Cc2ccc(NC(=O)C3CCN(S(=O)(=O)c4cccc([N+](=O)[O-])c4)CC3)cc2)cc1)C1CCCC1,i,nt,i,nt,nt,nt,nt,nt,nt,nt
Cc1csc2c(N3CCN(C(=O)NC(C)(C)C)CC3)ncnc12,i,i,i,i,i,i,nt,nt,nt,nt
CCN(CC)CCCN1C(=O)CSC1c1ccc([N+](=O)[O-])cc1 (stereo unspecified),i,i,52,i,i,i,i,i,i,i
COc1cccc(-c2c(C(=O)N/N=C/c3ccco3)nnn2-c2nonc2N)c1,i,i,78,i,i,i,97,52,i,i
O=c1cc(N2CCc3ccccc3C2)[nH]c(=O)n1-c1ccccc1Cl,i,i,78.7,i,i,i,61.9,i,i,i
CCCSc1nnc(NC(=O)Nc2ccc(C)cc2)s1,i,i,i,i,i,i,nt,nt,nt,nt
COc1ccc(CCNC(=O)c2cc3c(=O)n4cccc(C)c4nc3n(CCCN3CCOCC3)c2=N)cc1,i,i,i,i,i,i,nt,nt,nt,nt
Cc1ccc(-n2c(=O)cc(N3CCc4ccccc4C3)[nH]c2=O)cc1,i,i,87.2,i,i,i,i,i,i,i
O=c1[nH]c(CSc2ncn[nH]2)nc2ccccc12,i,i,42,i,i,i,i,i,i,i
COc1cc2c(cc1NC(=O)CCCN1C(=O)CCC1=O)oc1ccccc12,i,i,i,i,i,i,nt,nt,nt,nt
CCOc1ccc(NC(=O)CN(C)C(=O)c2cccnc2Sc2ccccc2Cl)cc1OCC,i,i,i,i,i,i,nt,nt,nt,nt

# From PubChem BioAssay
